# Results from the M2OR odorant receptor database.
# Molecular target: T1, OR5B17 (Homo sapiens) (UniProt Q8NGF7)
# T1 sequence (whole entry): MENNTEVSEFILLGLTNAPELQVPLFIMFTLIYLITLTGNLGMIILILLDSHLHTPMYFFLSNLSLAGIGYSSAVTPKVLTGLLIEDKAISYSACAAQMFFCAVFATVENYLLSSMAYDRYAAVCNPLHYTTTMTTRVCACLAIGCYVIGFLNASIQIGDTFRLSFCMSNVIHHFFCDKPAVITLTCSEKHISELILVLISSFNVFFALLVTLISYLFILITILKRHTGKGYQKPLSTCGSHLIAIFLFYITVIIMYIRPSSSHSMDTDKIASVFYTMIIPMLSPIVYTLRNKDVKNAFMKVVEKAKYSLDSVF
# Conditions: stereoisomer not certain
# How it was run: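 Each entry records the cell line, G-protein, co-transfected protein and tags used. Methods varied with the source, often transient luciferase assays in mammalian cell lines. A receptor–molecule pair is called responsive (active) if the original authors judged its signal statistically different from baseline and non-responsive (inactive) otherwise.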
row,Structure (SMILES),odorant receptor agonist call
1,CCCCCC1COCCC1OC(C)=O (stereo unspecified),inactive
2,Cc1ccc(C(C)C)cc1O,inactive
3,CC(CC=O)c1ccc(C(C)(C)C)cc1 (stereo unspecified),inactive
4,COC1CC2CC1C1CC(C=O)CC21 (stereo unspecified),inactive
5,C=CCOC(=O)COCCC(C)C,inactive
6,CCCCC1CCC(=O)O1 (stereo unspecified),inactive
7,COc1ccc(C)cc1,inactive
8,CC(C)(C)C1CCCCC1OCCCCO (stereo unspecified),inactive
9,C=CC(C)(CCC=C(C)C)OC(C)=O (stereo unspecified),inactive
10,CC=CC(=O)C1C(C)=CCCC1(C)C (stereo unspecified),inactive
11,CCCC(C)C(=O)OCC (stereo unspecified),inactive
12,CC(=O)OCc1ccccc1,inactive
13,CCC(=O)C=CC1C(C)=CCCC1(C)C (stereo unspecified),inactive
14,CC1=CCC2CC1C2(C)C (stereo unspecified),inactive
15,CC(C)CCCC(C)(C)O,inactive
16,CCCCCC1C(=O)CCC1CC(=O)OC (stereo unspecified),inactive
17,C=CC(C)(O)CCC=C(C)CCC=C(C)C (stereo unspecified),inactive
18,CC(C)=CCCC(C)=CCO,inactive
19,CC(=O)C=CC1=C(C)CCCC1(C)C,inactive
20,Cc1occc(=O)c1OC(=O)C(C)C,inactive
21,OCc1ccccc1,inactive
